# High-throughput results deposited in PubChem BioAssay by several laboratories.
# HTR2A ag: agonists of mouse serotonin 5-HT2A receptor (HTR2A) | P35363 | CHO-K1 mHTR2A beta-arrestin complementation, luminescence; percent of 30 µM serotonin response | activation, % at 7.6 µM | 360,000 tested, 0.66% active | AID 624169;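 active means activation above a run cutoff, the mean activation of all tested compounds plus 3 SD, cut at about 14% in these data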;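 further: 0% = plate median of compound wells and 100% = 30 µM serotonin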
# Target sequence (P35363 whole entry, looked up): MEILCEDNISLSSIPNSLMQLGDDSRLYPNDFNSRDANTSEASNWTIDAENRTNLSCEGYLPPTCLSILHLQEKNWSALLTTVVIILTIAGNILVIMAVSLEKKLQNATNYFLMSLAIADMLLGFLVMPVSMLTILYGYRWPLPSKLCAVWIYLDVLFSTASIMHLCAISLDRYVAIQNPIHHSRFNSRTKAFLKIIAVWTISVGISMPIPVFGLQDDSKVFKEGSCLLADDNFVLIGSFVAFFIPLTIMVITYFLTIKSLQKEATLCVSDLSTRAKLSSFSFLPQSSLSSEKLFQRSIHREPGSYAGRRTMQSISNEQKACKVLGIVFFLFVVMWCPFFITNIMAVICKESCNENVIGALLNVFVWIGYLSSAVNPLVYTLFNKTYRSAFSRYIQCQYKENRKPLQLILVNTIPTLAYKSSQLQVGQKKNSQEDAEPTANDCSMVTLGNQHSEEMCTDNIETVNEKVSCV
# PP1 inh: PP1-alpha (human) inhibition in PP5 counter-screen | P62136 | 320,000 tested, 0.9% active | inhibition, % at 6.7 µM | purified PP1alpha, OMFP fluorescence | AID 2235;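 active means inhibition above the mean inhibition of all tested compounds plus 3 SD, computed separately for each screening campaign, cut at about 15% in these data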
# GASC-1 inh: human JMJD2C demethylase inhibition | Q9H3R0 | GST-JMJD2C(1-420) H3K9me3 demethylation, DELFIA europium | inhibition, % at 2.35 µM | 330,000 tested, 0.069% active | AID 2099;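 active means more than half of a compound's replicate wells show inhibition beyond 50%, single wells judged on their own value; inconclusive means some, but no more than half, of replicates pass 50% inhibition; inactive means no replicate passes 50% inhibition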;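 further: signal counts dimethyl H3K9 product captured on neutravidin plate; 0% = median of DMSO wells and 100% = 0.3 times that DMSO median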
# PP5 inh: PP5 (human) phosphatase inhibition. purified PP5c, OMFP substrate fluorescence. P53041. AID 1987. 320,000 tested, 0.18% active. inhibition, % at 6.7 µM;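 active means inhibition above the campaign's mean inhibition across all tested compounds plus 3 SD, cut at about 9.5% in these data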;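 further: 0% = DMSO only and 100% = 100 µM cantharidin control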
# T cell modulator: T cell immune modulation candidate; 330,000 tested, 0.068% active; AID 2052; 2C CD8+ T cell-vesicle binding, flow cytometry; active compounds read low; response (vesicle binding), % at 7 µM;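 active means response, share of CD8 T cells binding vesicles, and their 90th percentile fluorescence all below set limits, cut at about 80% in these data, passing the limit was not always enough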;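 further: values below 100% mean blocked vesicle binding to the CD8+ T cells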
#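 Material: 2C TCR transgenic mouse naive CD8+ T cells, MACS-purified. Also added: QL9-charged Drosophila Ld/ICAM-1/B7-1 vesicles. Timing: binding 1.5 h at 37 °C. Measured by: high-throughput flow cytometry with anti-B7-1 and anti-CD8 staining. Read-out: percent CD8+ FL2 mean versus row control. Controls: Unloaded micro-vesicles (low), QL9 vesicles with 0.7% DMSO (high).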
# OPRM1 ag: counter-screen for mouse HTR2A agonists: human mu opioid receptor agonists. shares compounds with HTR2A ag. U2OS OPRM1 beta-arrestin PathHunter, luminescence; DMSO 0%, DAMGO 9.3 µM 100%. activation, % at 9.3 µM. 2,300 tested, 5.3% active. AID 624380;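 active means mean activation above the mean of DMSO-only wells plus 3 SD, cut at about 0.5% in these data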
# HTR2A ag conf: mouse HTR2A agonism confirmed. shares compounds with HTR2A ag. CHO-K1 PathHunter beta-arrestin recruitment, luminescence; DMSO 0%, 30 µM serotonin 100%. activation, % at 7.6 µM. 2,300 tested, 19% active;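 active means mean activation across triplicates above the hit threshold derived in the original primary screen, cut at about 15% in these data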
# An asterisk follows results filed as active; i = inactive; ? = inconclusive; . = no result given. Sampled rows, rich in hits. Any-hit rate of the full collection: about 1.7%.
SMILES,HTR2A ag,PP1 inh,GASC-1 inh,PP5 inh,T cell modulator,OPRM1 ag,HTR2A ag conf
Clc1cc2cccnc2c2ncccc12,-6,10,-7,1,i,.,.
CCCCN(C=O)c1c(CC)nc2c(OCC(=O)N3CCOCC3)cccn12,16*,.,.,.,.,0,-3
O=C(O)CCC(=O)N1CCc2cc(S(=O)(=O)N3CCN(c4ccc(F)cc4)CC3)ccc21,15*,1,-12,-1,388,0,-1
C=CCN1C(=O)C(O)(CC(=O)c2ccc(N)cc2)c2ccccc21 (configuration not stated),23*,1,4,-4,125,-1,-4
CCN(CC)S(=O)(=O)c1ccc(OC)c(NC(=O)CC2CCCC2)c1,-3,1,-9,0,208,.,.
Cc1ccccc1NC(=O)c1cccc(NC(=O)c2ccco2)c1,15*,0,-5,4,247,-1,0
O=C(O)C1=C[C@@H](c2ccc(C(F)(F)F)cc2)C[C@@H](OCCCCO)O1,-5,3,3,1,.,.,.
CC1=C(CC(=O)O)c2cc(F)ccc2/C1=C\c1ccc(S(C)=O)cc1 (configuration not stated),2,3,25,6,543,.,.
CC(C)CC1OC(C)Cc2[nH][nH]c(=O)c21 (configuration not stated),3,.,.,.,.,.,.
Cc1ccc(CN2CCN(c3ccccc3)CC2)o1,-1,-2,30,-1,174,.,.
O=C(NCCCc1ccccc1)c1cccc(S(=O)(=O)N2CCOCC2)c1,15*,-2,-8,-1,510,0,-2
O=C(NC1CCCC1)c1nc2c(nnn2Cc2ccccc2Cl)c(=O)[nH]1,7,13,6,-1,229,.,.
COC(=O)[C@H](Cc1ccc(O)cc1)NC(=O)Cn1cnc2c(OCc3ccccc3)ncnc21,15*,.,.,.,302,.,-3
CCc1nnc(NC(=O)CCC(=O)N2CCN(Cc3ccccc3)CC2)s1,16*,-4,-1,0,197,-1,-4
COc1cccc(-n2c(-c3ccccc3)c[nH]c2=S)c1,22*,6,2,4,299,0.5*,3
Cc1ccc(/C=C2\SC(=S)N(NS(=O)(=O)c3ccc(C)cc3)C2=O)cc1,1,5,-2,4,157,.,.
Cc1ccccc1C(=O)O/N=C(\c1ccccc1)c1ccccn1,23*,2,-7,3,304,-1,43*
CCOC(=O)Cc1nnc(NC(=O)C(CC)Sc2nncn2C)s1 (configuration not stated),14*,-1,-7,4,481,-1,-4
Cc1cc(C)c(C)c(S(=O)(=O)N2CCN(C(=O)c3ccccn3)CC2)c1C,16*,-3,.,2,396,1.1*,4
Oc1ccc(C2CNCc3sccc32)cc1O (configuration not stated),48*,-2,.,-1,623,0,151*
CCOC(=O)c1c(CSC(=N)N)n(-c2ccc(Br)cc2)c2cc(Br)c(OC(C)=O)cc12,-4,.,.,.,.,.,.
COc1cccc(NC(=O)c2cccnn2)c1,4,-1,7,0,354,.,.
CCC(=O)NC(c1cccs1)c1cc(Cl)c2cccnc2c1O (configuration not stated),-10,12,25,1,353,.,.
CCc1ccc(C2=NNC(=Nc3cccc(S(=O)(=O)N(C)C)c3)SC2)cc1,2,9,11,2,196,.,.
CCC1(c2ccc(F)cc2)NC(=O)N(CC(=O)Nc2ccccc2C)C1=O (configuration not stated),14*,-2,-13,2,205,-1,-4
SMILES,HTR2A ag,PP1 inh,GASC-1 inh,PP5 inh,T cell modulator,OPRM1 ag,HTR2A ag conf
CC1CCCC(NC(=O)C2CCN(S(=O)(=O)c3cccc4nonc34)CC2)C1C (configuration not stated),7,1,-23,-1,553,.,.
CC(=O)Nc1ccc(CN2CCC(N3CCC(C(=O)NC4CC4)CC3)CC2)cc1,2,.,.,.,.,.,.
O=C(O)c1ccccc1Nc1ccnc(C(F)(F)F)c1,19*,1,-8,1,i,-1,-1
CC(=O)c1c(C)[nH]c(C(=O)Nc2ccccn2)c1C,15*,4,9,2,258,-1,-1
Cc1cccn2c(=O)nc(SCC(=O)NCc3ccccc3)nc12,15*,-4,-1,-1,154,-1,-4
Cc1nc(SCC(=O)N2CCN(C(=O)c3cccs3)CC2)c2c(C)c(C)sc2n1,16*,.,.,.,.,-1,1
COc1ccc(C=CC(=O)c2ccc3cc(OC)c(OC)cc3c2)cc1OC,17*,.,.,.,.,-1,1
O=C(Nc1nc(-c2ccccc2)cs1)Nc1ccc(F)cc1F,-8,7,10,0,315,.,.
CCO[C@H]1OC(C(=O)O)=C[C@@H](c2ccccc2)[C@@H]1CCCO,15*,1,-10,-1,391,0,-1
CCOC(=O)C1(C)CCCCN1C(=O)c1cccnc1 (configuration not stated),5,.,.,.,.,.,.
COc1ccc(CCn2c3c(c(=O)[nH]c2=O)C(NC(=O)c2cccs2)(C(F)(F)F)C(=O)N3)cc1OC (configuration not stated),15*,0,3,3,740,-1,-2
Cc1ccc(S(=O)(=O)c2cnc(-c3ccccc3)nc2N2CCN(C)CC2)cc1,51*,0,-5,-1,561,0,17*
CCCc1nn(C)c(C(=O)Nc2cccc(Cl)c2)c1Cl,2,2,5,3,0,.,.
Cc1ccc(F)c([C@H]2C3C=CCC(c4ccccc4)C3C(=O)N2Cc2ccccc2)c1 (some centres not stated),-6,3,-1,2,489,.,.
C[C@@H]1CN([C@@H](C)CO)C(=O)c2cc(Br)cnc2O[C@H]1CN(C)S(=O)(=O)c1cccs1,-2,.,.,.,.,.,.
O=C(Nc1ccc(Cl)c(S(=O)(=O)N2CCOCC2)c1)c1ccc2c(c1)OCCO2,-4,-2,2,4,226,.,.
Cc1ccn(CCNC(=O)C2CCC(=O)N(CCc3ccc(Cl)cc3)C2)n1 (configuration not stated),24*,-3,7,2,328,0,-3
